Calls of active or inactive are those of the source. No cut-off for these calls is given here.
Experiments:
Liver microsomes [1] = test: Metabolic stability of the compound in human liver microsomes at 0.5 uM up to 90 mins by LC-MS analysis; assay type: ADME, Microsome
Liver [2] = test: Half life in mouse liver microsomes at 0.5 uM by LC-MS analysis; assay type: ADME, Microsome
In short: (§1)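 Compound at 0.5 µM incubated with 1 mg/mL liver microsomal protein at 37 °C with shaking. […] Samples taken at 5, 10, 20, 30, 60 and 90 min and quenched with acetonitrile containing internal standard. After centrifugation, the supernatant was analysed by LC-MS/MS.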

Bos taurus [3] = organism: Bos taurus; test: Inhibition of bovine brain tubulin polymerization after 15 mins by spectrophotometric analysis
In short: (§2)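 Bovine brain tubulin (>97% pure, 0.4 mg per assay) mixed with compound at 5, 10 or 20 µM, with 5% DMSO as vehicle control. Buffer: 80 mM PIPES, 2.0 mM MgCl2, 0.5 mM EGTA, 1 mM GTP, pH 6.9. Polymerization followed at 37 °C as absorbance at 340 nm, read every minute for 15 min.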

Liver microsomes [4] = test: Half life in rat liver microsomes at 0.5 uM by LC-MS analysis; assay type: ADME, Microsome; in short: as §1
Liver [5] = test: Metabolic stability of the compound in dog liver microsomes at 0.5 uM up to 90 mins by LC-MS analysis; assay type: ADME, Canis lupus familiaris, Microsome; in short: as §1
Liver microsomes [6] = test: Metabolic stability of the compound in human liver microsomes at […] up to 90 mins by LC-MS analysis; assay type: ADME, Microsome
In short: (§3)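 Aliquots were drawn at 5, 10, 20, 30, 60 and 90 min and quenched in acetonitrile containing internal standard. After centrifugation, supernatants were measured by LC-MS/MS to follow parent loss and derive half-life.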

MDA-MB-435 [7] = test: Antiproliferative activity against human MDA-MB-435 cells expressing LCC6MDR1 by sulforhodamine B assay; assay type: functional, cell-based
PC-3 [8] = test: Antiproliferative activity against human PC3 cells after 96 hrs by sulforhodamine B assay; assay type: functional, cell-based; settings: PC-3, 96 h
PPC-1 = test: Antiproliferative activity against human PPC1 cells after 96 hrs by sulforhodamine B assay; assay type: functional, cell-based; settings: PPC-1, 96 h
PC-3 [9] = test: Antiproliferative activity against human PC3 cells by sulforhodamine B assay; assay type: functional, cell-based
In short: (§4)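 Prostate cancer cells grown in RPMI 1640 with 10% FBS at 37 °C, 5% CO2. Cells (1000–5000/well, by growth rate) were exposed to a range of concentrations for 96 h, in three to five replicates. Growth was read by SRB: TCA fixation, 0.4% SRB stain, absorbance at 540 nm.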

MDA-MB-435 [10] = test: Antiproliferative activity against human MDA-MB-435 cells by sulforhodamine B assay; assay type: functional, cell-based
PC-3 [11] = test: Antiproliferative activity against human paclitaxel-resistant PC3 cells by sulforhodamine B assay; assay type: functional, cell-based; in short: as §4
DU-145 [12] = test: Resistance index, ratio of IC50 for human paclitaxel-resistant DU145 cells to IC50 for human DU145 cells; assay type: functional
In short: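 Ratio of SRB-assay IC50 values, paclitaxel-resistant DU145-TxR over parental DU145. Both lines grown in RPMI 1640 with 10% FBS and exposed to the compound for 96 h, in three to five replicates. Absorbance read at 540 nm after TCA fixation and SRB staining.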

DU-145 [13] = test: Antiproliferative activity against human paclitaxel-resistant DU145 cells by sulforhodamine B assay; assay type: functional, cell-based
In short: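 Prostate cancer cells grown in RPMI 1640 with 10% FBS at 37 °C, 5% CO2. Seeded at 1000–5000 cells/well depending on growth rate and exposed to a concentration series for 96 h, in three to five replicates. Cells fixed with 10% TCA and stained with 0.4% SRB, absorbance read at 540 nm.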

LNCaP = test: Antiproliferative activity against human LNCAP cells after 96 hrs by sulforhodamine B assay; assay type: functional, cell-based
DU-145 [14] = test: Antiproliferative activity against human DU145 cells after 96 hrs by sulforhodamine B assay; assay type: functional, cell-based; settings: DU-145, 96 h
[15] = Antiproliferative activity against human WM164 cells after 48 hrs by sulforhodamine B assay; assay type: functional, cell-based; settings: WM164, 48 h
Bos taurus [16] = organism: Bos taurus; test: Inhibition of bovine brain tubulin polymerization at 10 to 20 uM after 15 mins by spectrophotometric analysis; in short: as §2
MDA-MB-435 [17] = test: Resistance index, ratio of IC50 for human MDA-MB-435 cells expressing LCC6MDR1 to IC50 for human MDA-MB-435 cells; assay type: functional
A-375 = test: Antiproliferative activity against human A375 cells after 48 hrs by sulforhodamine B assay; assay type: functional, cell-based; settings: A-375, 48 h
PC-3 [18] = test: Resistance index, ratio of IC50 for human paclitaxel-resistant PC3 cells to IC50 for human PC3 cells; assay type: functional
In short: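 Ratio of SRB-assay IC50 values, paclitaxel-resistant PC-3-TxR over parental PC-3. Both lines grown in RPMI 1640 with 10% FBS and treated for 96 h, in three to five replicates. IC50 taken from absorbance at 540 nm by nonlinear regression.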

DU-145 [19] = test: Antiproliferative activity against human DU145 cells by sulforhodamine B assay; assay type: functional, cell-based
Liver [20] = test: Half life in mouse liver microsomes at […] by LC-MS analysis; assay type: ADME, Microsome; in short: as §3
Liver microsomes [21] = test: Half life in rat liver microsomes at […] by LC-MS analysis; assay type: ADME, Microsome; in short: as §3
Liver [22] = test: Metabolic stability of the compound in dog liver microsomes at […] up to 90 mins by LC-MS analysis; assay type: ADME, Canis lupus familiaris, Microsome; in short: as §3

SMILES | Stability (Liver microsomes [1]) | inhibition (Bos taurus [3]) | Stability (Liver microsomes [6]) | IC50 (MDA-MB-435 [7]) [nM] | IC50 (PC-3 [8]) [nM] | IC50 (PPC-1) [nM] | IC50 (PC-3 [9]) [nM] | IC50 (MDA-MB-435 [10]) [nM] | IC50 (PC-3 [11]) [nM] | Ratio IC50 (DU-145 [12]) | IC50 (DU-145 [13]) [nM] | IC50 (LNCaP) [nM] | IC50 (DU-145 [14]) [nM] | IC50 [15] [nM] | Ratio IC50 (MDA-MB-435 [17]) | IC50 (A-375) [nM] | Ratio IC50 (PC-3 [18]) | other results
COc1cc(C(=O)c2c[nH]c(-c3ccc(C)cc3)n2)cc(OC)c1OC | Stable | Dose-dependent effect | Stable | – | – | – | – | – | – | – | – | – | – | – | – | – | – | t1/2 (Liver [2]): 12 min; t1/2 (Liver microsomes [4]): 20 min; Stability (Liver [5]): Stable
COc1cc(C(=O)c2c[nH]c(-c3ccc(Br)cc3)n2)cc(OC)c1OC | – | Dose-dependent effect | – | 79 | 40 | 30 | 18 | 86 | 16 | 1.1 | 54 | 30 | 50 | 40 | 0.9 | 30 | 0.9 | inhibition (Bos taurus [16]): Active; IC50 (DU-145 [19]): 49 nM
COc1cc(C(=O)c2cn(C)c(-c3ccc(C)cc3)n2)cc(OC)c1OC | Stable | Dose-dependent effect | Stable | 67 | 40 | 30 | 21 | 83 | 19 | 1 | 52 | 30 | 30 | 40 | 0.8 | 30 | 0.9 | t1/2 (Liver [20]): 5 min; t1/2 (Liver microsomes [21]): 10 min; Stability (Liver [22]): Stable
